Source: ChEMBL document CHEMBL1275559, “Complex ciprofloxacin resistome revealed by screening a Pseudomonas aeruginosa mutant library for altered susceptibility” (2008)
The source made the active and inactive calls.

What was measured:
[1] = system: Pseudomonas aeruginosa; assay: Upregulation of conserved hypothetical protein in Pseudomonas aeruginosa PA0613 at 0.3 times MIC after 48 hrs; format: functional, organism-based
[2] = system: Pseudomonas aeruginosa; assay: Upregulation of putative tail fiber assembly protein in Pseudomonas aeruginosa PA0621 at 0.3 times MIC; format: functional, organism-based
[3] = system: Pseudomonas aeruginosa; assay: Upregulation of conserved hypothetical protein in Pseudomonas aeruginosa PA0647 at 0.3 times MIC; format: functional, organism-based
Method in brief: (§1)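 P. aeruginosa cells were treated with ciprofloxacin at 0.3× MIC or 1× MIC. Gene expression trend was scored relative to untreated cells.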

[4] = system: Pseudomonas aeruginosa; assay: Upregulation of hypothetical protein in Pseudomonas aeruginosa PA0630 at MIC; format: functional, organism-based; method in brief: as §1
[5] = system: Pseudomonas aeruginosa; assay: Downregulation of tig gene in Pseudomonas aeruginosa PA1800 at 1 times MIC relative to untreated control; format: functional, organism-based; method in brief: as §1
[6] = system: Pseudomonas aeruginosa; assay: Upregulation of putative tail length determination protein in Pseudomonas aeruginosa PA0636 at 0.3 times MIC; format: functional, organism-based
[7] = system: Pseudomonas aeruginosa; assay: Downregulation of nuoG gene in Pseudomonas aeruginosa PA2642 at MIC; format: functional, organism-based; method in brief: as §1
[8] = system: Pseudomonas aeruginosa; assay: Upregulation of ygdP gene in Pseudomonas aeruginosa PA0336 at 1 times MIC relative to untreated control; format: functional, organism-based
[9] = system: Pseudomonas aeruginosa; assay: Upregulation of hypothetical protein in Pseudomonas aeruginosa PA0616 at MIC; format: functional, organism-based; method in brief: as §1
[10] = system: Pseudomonas aeruginosa; assay: Upregulation of hypothetical protein in Pseudomonas aeruginosa PA0338 at 0.3 times MIC; format: functional, organism-based; method in brief: as §1
[11] = system: Pseudomonas aeruginosa; assay: Upregulation of putative phage base plate assembly protein in Pseudomonas aeruginosa PA0618 at 0.3 times MIC; format: functional, organism-based; method in brief: as §1
[12] = system: Pseudomonas aeruginosa; assay: Upregulation of putative phage tail tube protein in Pseudomonas aeruginosa PA0623 at MIC; format: functional, organism-based
[13] = system: Pseudomonas aeruginosa; assay: Upregulation of hypothetical protein in Pseudomonas aeruginosa PA0630 at 0.3 times MIC; format: functional, organism-based; method in brief: as §1
[14] = system: Pseudomonas aeruginosa; assay: Upregulation of conserved hypothetical protein in Pseudomonas aeruginosa PA3784 at MIC after 48 hrs; format: functional, organism-based
[15] = system: Pseudomonas aeruginosa; assay: Upregulation of gidA gene in Pseudomonas aeruginosa PA5565 at MIC; format: functional, organism-based; method in brief: as §1
[16] = system: Pseudomonas aeruginosa; assay: Upregulation of putative phage tail tube protein in Pseudomonas aeruginosa PA0623 at 0.3 times MIC; format: functional, organism-based
[17] = system: Pseudomonas aeruginosa; assay: Upregulation of hypothetical protein in Pseudomonas aeruginosa PA0338 at MIC; format: functional, organism-based; method in brief: as §1
[18] = system: Pseudomonas aeruginosa; assay: Upregulation of conserved hypothetical protein in Pseudomonas aeruginosa PA0615 at 0.3 times MIC; format: functional, organism-based; method in brief: as §1
[19] = system: Pseudomonas aeruginosa; assay: Upregulation of possible nuclease or phosphatase in Pseudomonas aeruginosa PA3958 at MIC after 48 hrs; format: functional, organism-based
[20] = system: Pseudomonas aeruginosa; assay: Upregulation of mutL gene in Pseudomonas aeruginosa PA4946 at MIC; format: functional, organism-based; method in brief: as §1
[21] = system: Pseudomonas aeruginosa; assay: Upregulation of putative tail length determination protein in Pseudomonas aeruginosa PA0636 at MIC; format: functional, organism-based
[22] = system: Pseudomonas aeruginosa; assay: Upregulation of putative tail fiber protein in Pseudomonas aeruginosa PA0620 at MIC; format: functional, organism-based
[23] = system: Pseudomonas aeruginosa; assay: Upregulation of conserved hypothetical protein in Pseudomonas aeruginosa PA0615 at MIC; format: functional, organism-based; method in brief: as §1
[24] = system: Pseudomonas aeruginosa; assay: Upregulation of putative base plate assembly protein W in Pseudomonas aeruginosa PA0617 at MIC; format: functional, organism-based; method in brief: as §1
[25] = system: Pseudomonas aeruginosa; assay: Upregulation of hypothetical protein in Pseudomonas aeruginosa PA0736-PA0737 at MIC; format: functional, organism-based; method in brief: as §1
[26] = system: Pseudomonas aeruginosa; assay: Downregulation of betT1 gene in Pseudomonas aeruginosa PA5375 at 0.3 times MIC relative to untreated control
[27] = system: Pseudomonas aeruginosa; assay: Upregulation of putative phage tail sheath protein in Pseudomonas aeruginosa PA0622 at MIC after 48 hrs; format: functional, organism-based
[28] = system: Pseudomonas aeruginosa; assay: Upregulation of mexB gene in Pseudomonas aeruginosa PA0426 at 0.3 times MIC relative to untreated control; format: functional, organism-based; method in brief: as §1
[29] = system: Pseudomonas aeruginosa; assay: Upregulation of hypothetical protein in Pseudomonas aeruginosa PA0634 at MIC; format: functional, organism-based; method in brief: as §1
[30] = system: Pseudomonas aeruginosa; assay: Upregulation of conserved hypothetical protein in Pseudomonas aeruginosa PA1433 at MIC after 48 hrs; format: functional, organism-based
[31] = system: Pseudomonas aeruginosa; assay: Upregulation of possible nuclease or phosphatase in Pseudomonas aeruginosa PA3958 at 0.3 times MIC after 48 hrs; format: functional, organism-based
[32] = system: Pseudomonas aeruginosa; assay: Upregulation of putative tail fiber assembly protein in Pseudomonas aeruginosa PA0621 at MIC; format: functional, organism-based
[33] = system: Pseudomonas aeruginosa; assay: Upregulation of hitB gene in Pseudomonas aeruginosa PA4688 at MIC; format: functional, organism-based; method in brief: as §1
[34] = system: Pseudomonas aeruginosa; assay: Upregulation of putative tail formation protein in Pseudomonas aeruginosa PA0626 at 0.3 times MIC; format: functional, organism-based
[35] = system: Pseudomonas aeruginosa; assay: Upregulation of conserved hypothetical protein in Pseudomonas aeruginosa PA0613 at MIC after 48 hrs; format: functional, organism-based
[36] = system: Pseudomonas aeruginosa; assay: Upregulation of putative phage tail assembly protein in Pseudomonas aeruginosa PA0640 at 0.3 times MIC; format: functional, organism-based; method in brief: as §1
[37] = system: Pseudomonas aeruginosa; assay: Upregulation of putative phage-related protein, tail component in Pseudomonas aeruginosa PA0641 at 0.3 times MIC; format: functional, organism-based
[38] = system: Pseudomonas aeruginosa; assay: Downregulation of adhA gene in Pseudomonas aeruginosa PA5427 at MIC; format: functional, organism-based; method in brief: as §1
[39] = system: Pseudomonas aeruginosa; assay: Downregulation of hypothetical protein in Pseudomonas aeruginosa PA3276 at 0.3 times MIC after 48 hrs; format: functional, organism-based
[40] = system: Pseudomonas aeruginosa; assay: Upregulation of putative major tail protein V in Pseudomonas aeruginosa PA0633 at 0.3 times MIC; format: functional, organism-based; method in brief: as §1
[41] = system: Pseudomonas aeruginosa; assay: Upregulation of conserved hypothetical protein in Pseudomonas aeruginosa PA0624 at 0.3 times MIC; format: functional, organism-based; method in brief: as §1
[42] = system: Pseudomonas aeruginosa; assay: Upregulation of putative phage tail protein in Pseudomonas aeruginosa PA0619 at MIC; format: functional, organism-based
[43] = system: Pseudomonas aeruginosa; assay: Upregulation of putative tail fiber protein in Pseudomonas aeruginosa PA0620 at 0.3 times MIC; format: functional, organism-based
[44] = system: Pseudomonas aeruginosa; assay: Upregulation of oprM gene in Pseudomonas aeruginosa PA0427 at 1 times MIC relative to untreated control; format: functional, organism-based; method in brief: as §1
[45] = system: Pseudomonas aeruginosa; assay: Upregulation of putative phage-related protein, tail component in Pseudomonas aeruginosa PA0641 at MIC; format: functional, organism-based
[46] = system: Pseudomonas aeruginosa; assay: Upregulation of ygdP gene in Pseudomonas aeruginosa PA0336 at 0.3 times MIC relative to untreated control; format: functional, organism-based
[47] = system: Pseudomonas aeruginosa; assay: Downregulation of betT1 gene in Pseudomonas aeruginosa PA5375 at 0.3 times MIC relative to untreated control; format: functional, organism-based; method in brief: as §1
[48] = system: Pseudomonas aeruginosa; assay: Upregulation of conserved hypothetical protein in Pseudomonas aeruginosa PA0624 at MIC; format: functional, organism-based; method in brief: as §1
[49] = system: Pseudomonas aeruginosa; assay: Upregulation of nuoN gene in Pseudomonas aeruginosa PA2649 at 0.3 times MIC; format: functional, organism-based; method in brief: as §1
[50] = system: Pseudomonas aeruginosa; assay: Upregulation of putative minor tail protein L in Pseudomonas aeruginosa PA0638 at MIC; format: functional, organism-based; method in brief: as §1
[51] = system: Pseudomonas aeruginosa; assay: Upregulation of hypothetical protein in Pseudomonas aeruginosa PA0634 at 0.3 times MIC; format: functional, organism-based; method in brief: as §1
[52] = system: Pseudomonas aeruginosa; assay: Upregulation of putative sensor/response regulator hybrid in Pseudomonas aeruginosa PA1611 at 0.3 times MIC; format: functional, organism-based
[53] = system: Pseudomonas aeruginosa; assay: Upregulation of putative major tail protein V in Pseudomonas aeruginosa PA0633 at MIC; format: functional, organism-based; method in brief: as §1
[54] = system: Pseudomonas aeruginosa; assay: Upregulation of atpB gene in Pseudomonas aeruginosa PA5560 at MIC; format: functional, organism-based; method in brief: as §1
[55] = system: Pseudomonas aeruginosa; assay: Upregulation of hitB gene in Pseudomonas aeruginosa PA4688 at 0.3 times MIC; format: functional, organism-based; method in brief: as §1
[56] = system: Pseudomonas aeruginosa; assay: Upregulation of hypothetical protein in Pseudomonas aeruginosa PA4685 at 0.3 times MIC; format: functional, organism-based; method in brief: as §1
[57] = system: Pseudomonas aeruginosa; assay: Upregulation of hypothetical protein in Pseudomonas aeruginosa PA0736-PA0737 at 0.3 times MIC; format: functional, organism-based; method in brief: as §1
[58] = system: Pseudomonas aeruginosa; assay: Upregulation of conserved hypothetical protein in Pseudomonas aeruginosa PA0647 at MIC; format: functional, organism-based; method in brief: as §1
[59] = system: Pseudomonas aeruginosa; assay: Upregulation of putative permease of ABC transporter in Pseudomonas aeruginosa PA2060 at 0.3 times MIC after 48 hrs; format: functional, organism-based
[60] = system: Pseudomonas aeruginosa; assay: Upregulation of putative phage tail sheath protein in Pseudomonas aeruginosa PA0622 at 0.3 times MIC after 48 hrs; format: functional, organism-based
[61] = system: Pseudomonas aeruginosa; assay: Upregulation of hypothetical protein in Pseudomonas aeruginosa PA4459 at MIC; format: functional, organism-based; method in brief: as §1
[62] = system: Pseudomonas aeruginosa; assay: Upregulation of hypothetical protein in Pseudomonas aeruginosa PA0616 at 0.3 times MIC; format: functional, organism-based; method in brief: as §1
[63] = system: Pseudomonas aeruginosa; assay: Upregulation of putative phage base plate assembly protein in Pseudomonas aeruginosa PA0618 at MIC; format: functional, organism-based; method in brief: as §1
[64] = system: Pseudomonas aeruginosa; assay: Upregulation of putative phage tail protein in Pseudomonas aeruginosa PA0619 at 0.3 times MIC; format: functional, organism-based; method in brief: as §1
[65] = system: Pseudomonas aeruginosa; assay: Upregulation of putative tail formation protein in Pseudomonas aeruginosa PA0626 at MIC; format: functional, organism-based
[66] = system: Pseudomonas aeruginosa; assay: Upregulation of putative phage tail assembly protein in Pseudomonas aeruginosa PA0640 at MIC; format: functional, organism-based; method in brief: as §1
[67] = system: Pseudomonas aeruginosa; assay: Downregulation of oprF gene in Pseudomonas aeruginosa PA1777 at 1 times MIC relative to untreated control; format: functional, organism-based; method in brief: as §1
[68] = system: Pseudomonas aeruginosa; assay: Upregulation of putative base plate assembly protein W in Pseudomonas aeruginosa PA0617 at 0.3 times MIC; format: functional, organism-based; method in brief: as §1

Measured: Activity

O=C(O)c1cn(C2CC2)c2cc(N3CCNCC3)c(F)cc2c1=O
active: all assays above
